Measurements: ChEMBL document CHEMBL5120972, “Small-Molecule Inhibitors of the MLL1 CXXC Domain, an Epigenetic Reader of DNA Methylation” (ACS Med Chem Lett, 2022)
The source made the active and inactive calls. No cut-off for these calls is given here.

system: MV4-11; assay: Anti-proliferative activity against human MV4-11 cells harboring MLL fusion protein assessed as inhibition of cell viability upto 120 uM for 72 hrs by MTT assay; type: functional, cell-based
In short: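 MV4-11 MLL-fusion leukemia cells are exposed to compound across a concentration range for 72 h. Growth is read out by MTT assay, with three replicates.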

Compound | Activity
C=CC(=O)N1CCC(C(=O)OCC)(c2ccccc2)CC1 | Active

molecular target: Histone-lysine N-methyltransferase 2A (Homo sapiens, UniProt Q03164); assay: Inhibition of GST-tagged human MLL1 (1147 to 1203 residues) expressed in Escherichia coli BL21 cells incubated for 30 mins by fluorescence polarization assay
Sequence (Q03164 1-2718 limits assumed): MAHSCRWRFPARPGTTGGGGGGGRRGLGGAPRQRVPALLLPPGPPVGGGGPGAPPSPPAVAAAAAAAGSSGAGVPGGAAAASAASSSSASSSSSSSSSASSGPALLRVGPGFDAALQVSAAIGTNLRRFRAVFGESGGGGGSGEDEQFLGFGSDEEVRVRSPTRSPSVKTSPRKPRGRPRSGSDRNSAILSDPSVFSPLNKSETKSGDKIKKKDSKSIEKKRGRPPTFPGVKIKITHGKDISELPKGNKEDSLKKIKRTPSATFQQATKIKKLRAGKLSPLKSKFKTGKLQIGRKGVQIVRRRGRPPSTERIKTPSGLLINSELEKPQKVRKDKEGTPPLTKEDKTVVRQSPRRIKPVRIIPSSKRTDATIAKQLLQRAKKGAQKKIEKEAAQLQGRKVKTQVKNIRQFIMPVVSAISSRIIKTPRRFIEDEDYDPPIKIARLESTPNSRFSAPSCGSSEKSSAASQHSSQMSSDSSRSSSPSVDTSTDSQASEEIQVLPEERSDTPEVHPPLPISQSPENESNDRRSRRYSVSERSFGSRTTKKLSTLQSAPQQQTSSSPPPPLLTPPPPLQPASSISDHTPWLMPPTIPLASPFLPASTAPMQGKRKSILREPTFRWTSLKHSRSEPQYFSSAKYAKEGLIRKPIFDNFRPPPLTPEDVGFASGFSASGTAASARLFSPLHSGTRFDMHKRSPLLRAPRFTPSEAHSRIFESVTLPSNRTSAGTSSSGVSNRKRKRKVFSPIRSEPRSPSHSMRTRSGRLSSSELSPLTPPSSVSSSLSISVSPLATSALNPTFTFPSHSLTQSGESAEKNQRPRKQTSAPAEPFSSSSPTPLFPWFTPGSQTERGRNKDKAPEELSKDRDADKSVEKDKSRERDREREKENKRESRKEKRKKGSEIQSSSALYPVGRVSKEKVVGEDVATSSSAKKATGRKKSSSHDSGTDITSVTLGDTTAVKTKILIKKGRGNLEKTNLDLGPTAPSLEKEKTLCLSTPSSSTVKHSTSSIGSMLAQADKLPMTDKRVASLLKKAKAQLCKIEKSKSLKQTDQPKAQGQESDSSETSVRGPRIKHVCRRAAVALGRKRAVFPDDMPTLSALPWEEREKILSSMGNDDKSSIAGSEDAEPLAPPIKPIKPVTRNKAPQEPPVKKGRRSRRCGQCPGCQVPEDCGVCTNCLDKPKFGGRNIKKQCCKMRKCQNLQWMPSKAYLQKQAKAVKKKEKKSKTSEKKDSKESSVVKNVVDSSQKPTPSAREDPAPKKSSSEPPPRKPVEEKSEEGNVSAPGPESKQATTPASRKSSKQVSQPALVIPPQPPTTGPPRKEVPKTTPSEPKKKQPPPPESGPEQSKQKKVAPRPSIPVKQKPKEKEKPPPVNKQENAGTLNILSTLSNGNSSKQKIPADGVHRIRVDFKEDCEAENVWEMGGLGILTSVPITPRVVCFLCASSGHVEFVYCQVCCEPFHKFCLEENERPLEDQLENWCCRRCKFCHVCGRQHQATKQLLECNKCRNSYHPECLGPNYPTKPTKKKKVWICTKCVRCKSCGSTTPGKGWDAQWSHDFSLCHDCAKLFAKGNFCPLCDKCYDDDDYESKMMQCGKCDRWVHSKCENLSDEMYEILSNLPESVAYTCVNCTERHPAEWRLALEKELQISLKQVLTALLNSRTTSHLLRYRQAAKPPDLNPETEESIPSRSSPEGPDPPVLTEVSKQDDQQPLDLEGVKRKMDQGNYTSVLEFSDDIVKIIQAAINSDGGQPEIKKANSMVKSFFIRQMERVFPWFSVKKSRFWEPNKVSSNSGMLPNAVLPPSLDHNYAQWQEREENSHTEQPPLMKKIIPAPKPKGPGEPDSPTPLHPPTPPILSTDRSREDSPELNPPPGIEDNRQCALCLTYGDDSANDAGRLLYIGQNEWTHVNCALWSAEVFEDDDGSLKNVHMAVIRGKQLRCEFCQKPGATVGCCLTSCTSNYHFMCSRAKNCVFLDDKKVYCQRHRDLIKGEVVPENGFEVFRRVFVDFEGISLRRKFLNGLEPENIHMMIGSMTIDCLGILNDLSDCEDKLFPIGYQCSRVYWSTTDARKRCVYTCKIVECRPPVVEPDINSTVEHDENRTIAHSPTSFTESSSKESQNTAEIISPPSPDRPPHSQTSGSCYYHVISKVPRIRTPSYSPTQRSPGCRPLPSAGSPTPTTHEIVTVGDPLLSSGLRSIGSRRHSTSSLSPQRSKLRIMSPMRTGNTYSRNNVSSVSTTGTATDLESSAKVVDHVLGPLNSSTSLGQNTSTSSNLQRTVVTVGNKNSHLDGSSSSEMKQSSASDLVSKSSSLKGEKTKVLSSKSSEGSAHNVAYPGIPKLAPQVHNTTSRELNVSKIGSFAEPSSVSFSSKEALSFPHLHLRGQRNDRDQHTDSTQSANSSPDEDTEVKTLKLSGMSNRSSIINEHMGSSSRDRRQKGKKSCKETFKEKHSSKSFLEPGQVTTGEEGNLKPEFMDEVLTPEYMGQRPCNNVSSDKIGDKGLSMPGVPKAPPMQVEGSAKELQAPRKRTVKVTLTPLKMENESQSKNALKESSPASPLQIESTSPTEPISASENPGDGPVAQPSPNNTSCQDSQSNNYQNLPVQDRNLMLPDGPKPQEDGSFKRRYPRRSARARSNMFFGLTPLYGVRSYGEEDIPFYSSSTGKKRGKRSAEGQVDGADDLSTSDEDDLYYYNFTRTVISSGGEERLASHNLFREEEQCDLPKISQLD
Sequence (Q03164 2719-3969 limits assumed): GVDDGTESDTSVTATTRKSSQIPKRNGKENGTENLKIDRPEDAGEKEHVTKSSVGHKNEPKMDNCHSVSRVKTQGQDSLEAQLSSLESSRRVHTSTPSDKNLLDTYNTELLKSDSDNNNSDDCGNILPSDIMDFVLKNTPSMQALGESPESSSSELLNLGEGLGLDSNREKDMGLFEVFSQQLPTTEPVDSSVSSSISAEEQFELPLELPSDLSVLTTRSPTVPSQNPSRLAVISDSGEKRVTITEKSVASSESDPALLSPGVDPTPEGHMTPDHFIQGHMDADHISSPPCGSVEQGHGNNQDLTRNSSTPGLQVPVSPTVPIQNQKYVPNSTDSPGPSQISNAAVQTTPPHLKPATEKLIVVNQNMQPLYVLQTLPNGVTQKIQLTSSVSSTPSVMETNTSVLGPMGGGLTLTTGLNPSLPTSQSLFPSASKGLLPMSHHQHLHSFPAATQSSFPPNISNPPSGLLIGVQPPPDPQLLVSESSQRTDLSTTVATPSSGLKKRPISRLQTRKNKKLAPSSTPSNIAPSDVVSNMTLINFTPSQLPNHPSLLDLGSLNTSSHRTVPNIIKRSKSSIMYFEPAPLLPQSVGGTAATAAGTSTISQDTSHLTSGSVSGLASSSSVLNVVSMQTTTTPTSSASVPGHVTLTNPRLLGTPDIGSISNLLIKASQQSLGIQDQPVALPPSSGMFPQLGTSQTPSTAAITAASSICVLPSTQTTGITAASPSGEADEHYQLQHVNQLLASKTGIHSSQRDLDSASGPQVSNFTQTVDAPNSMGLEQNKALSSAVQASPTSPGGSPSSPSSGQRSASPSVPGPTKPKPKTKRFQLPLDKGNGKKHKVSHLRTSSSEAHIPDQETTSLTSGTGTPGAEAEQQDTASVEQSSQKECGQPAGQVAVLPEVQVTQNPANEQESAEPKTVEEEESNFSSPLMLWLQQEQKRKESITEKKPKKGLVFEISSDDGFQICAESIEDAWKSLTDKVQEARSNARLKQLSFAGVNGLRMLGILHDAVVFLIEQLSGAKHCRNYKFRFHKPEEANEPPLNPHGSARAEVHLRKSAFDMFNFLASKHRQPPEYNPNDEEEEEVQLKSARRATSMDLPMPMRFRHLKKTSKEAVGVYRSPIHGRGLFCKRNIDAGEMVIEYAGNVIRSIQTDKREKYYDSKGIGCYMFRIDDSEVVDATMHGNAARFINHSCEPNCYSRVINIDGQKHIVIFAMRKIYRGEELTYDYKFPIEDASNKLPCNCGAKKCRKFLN
In short: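 Competition fluorescence polarization assay. CXXC domain protein is held at 2× its own KD. All domains are expressed and purified by the same method. Standard deviations come from three separate measurements.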

Compound | IC50 [µM]
C=CC(=O)N1CCC(C(=O)NS(=O)(=O)CC)(c2ccccc2)CC1 | 114
C=CC(=O)N1CCC(C(=O)NS(=O)(=O)c2ccc(OC)cc2)(c2ccccc2)CC1 | 76
C=CC(=O)N1CCC(C(=O)NS(=O)(=O)c2ccc(F)cc2)(c2ccccc2)CC1 | 74
C=CC(=O)N1CCC(C(=O)O)(c2ccc(C)cc2)CC1 | 495
C=CC(=O)N1CCC(C(=O)NS(=O)(=O)c2ccc(C)cc2)(c2ccccc2)CC1 | 136
C=CC(=O)N1CCC(C(=O)NS(=O)(=O)c2ccc(Cl)cc2)(c2ccccc2)CC1 | 153
C=CC(=O)N1CCC(C(=O)O)(c2cccc(OCC)c2)CC1 | 51
C=CC(=O)N1CCC(C(=O)O)(c2ccc(N(C)C)cc2)CC1 | 827
